Assay outcomes deposited in PubChem by Johns Hopkins Ion Channel Center.
Compounds with a hit are over-represented: about 3.7% of the library has one in this group of screens.
hERG protect: hERG rescue from dofetilide block, primary screen, cell-based, CHO-hERG, FluxOR thallium flux, dofetilide IC70; Voltage-gated inwardly rectifying potassium channel KCNH2 (Homo sapiens), Q12809; dofetilide IC70 present; activation (rescue from dofetilide block), less the hit threshold, % at 10 µM; 310,000 tested, 0.51% active;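 active = activation above the mean of controls blocked by dofetilide plus 5 SD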;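 note: thallium influx through hERG after potassium depolarization seen as dye fluorescence rise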
KCNQ1 pot: potentiators or activators of KCNQ1 channel, primary screen, cell-based, thallium flux, high-throughput; Potassium voltage-gated channel subfamily KQT member 1 (Homo sapiens), P51787; CHO-K1 KCNQ1, thallium flux FluxOR fluorescence; stronger effect = higher value; B-score at 10 µM; 310,000 tested, 0.35% active;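 active = fluorescence ratio B-score, a plate-corrected score, at least three library SD, with initial intensity B-score within 5 SD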
Target sequence (P51787 whole entry, looked up): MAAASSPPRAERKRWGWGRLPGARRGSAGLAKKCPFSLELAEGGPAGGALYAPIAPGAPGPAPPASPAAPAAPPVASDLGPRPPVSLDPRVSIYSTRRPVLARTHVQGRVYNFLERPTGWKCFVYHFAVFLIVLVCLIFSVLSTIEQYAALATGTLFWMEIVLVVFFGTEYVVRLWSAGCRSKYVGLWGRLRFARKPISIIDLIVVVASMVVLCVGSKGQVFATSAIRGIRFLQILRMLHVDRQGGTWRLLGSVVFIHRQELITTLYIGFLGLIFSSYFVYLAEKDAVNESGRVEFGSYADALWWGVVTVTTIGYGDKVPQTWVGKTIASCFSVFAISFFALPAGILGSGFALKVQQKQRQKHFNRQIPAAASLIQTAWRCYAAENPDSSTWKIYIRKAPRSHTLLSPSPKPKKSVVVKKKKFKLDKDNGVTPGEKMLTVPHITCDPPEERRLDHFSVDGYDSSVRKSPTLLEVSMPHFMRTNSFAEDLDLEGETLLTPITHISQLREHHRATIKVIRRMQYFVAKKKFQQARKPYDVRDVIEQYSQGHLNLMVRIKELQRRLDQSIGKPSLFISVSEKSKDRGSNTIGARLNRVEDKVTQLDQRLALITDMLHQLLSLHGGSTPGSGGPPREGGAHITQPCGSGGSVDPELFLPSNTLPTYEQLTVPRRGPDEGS
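assay system = CHO-K1 cells stably expressing KCNQ1 | medium = assay buffer, equal DMSO in all wells | timing = 37 °C overnight plating, 90-min dark dye load, 20-min compound pretreatment | measured by = kinetic FluxOR thallium fluorescence, 10-s 1-Hz baseline, 110-s post-stimulus read | measure = fluorescence change relative to baseline, converted to B score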
KCNK9 inh: KCNK9 potassium channel inhibitors, primary screen, HEK293 cells, thallium flux; AID 488922, 2010; FluxOR thallium flux fluorescence; stronger effect = lower value; 310,000 tested, 1.2% active; B-score at 10 µM;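 active = ratio B-score over 3 SD below the library mean, with starting fluorescence within 5 SD of its mean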;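 note: negative B-score means less thallium flux so channel inhibition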
KCNQ1 block: inhibitors of human KCNQ1 channel, primary screen, cell-based, thallium flux, high-throughput; 310,000 tested, 1.3% active; B-score at 10 µM; CHO-K1 KCNQ1, FluxOR thallium flux fluorescence; stronger effect = higher value;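 active = compounds whose thallium flux B-score, printed positive for inhibition, exceeds three library SD while starting fluorescence stays within three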;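 note: channel opened by potassium depolarization with thallium stimulus after 20 min compound exposure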
KCNK3 inh: human KCNK3 channel inhibitors, primary screen, CHO cells, FluxOR thallium flux, B-score | FluxOR fluorescence; stronger effect = lower value | 340,000 tested, 0.84% active | Potassium channel subfamily K member 3 (Homo sapiens), O14649 | B-score at 10 µM;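 active = B-score under library mean minus 4 SD, starting fluorescence ratio at most library mean plus 5 SD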;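 note: more negative B-score means stronger inhibition of thallium flux through KCNK3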
Kir21 block: inhibitors of mouse Kir2.1 inward-rectifier potassium channel. AID 1672, 2009. 310,000 tested, 0.85% active. HEK293-Kir2.1, FluxOR thallium flux fluorescence; stronger effect = lower value. B-score at 10 µM. Inward rectifier potassium channel 2 (Mus musculus), P35561;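 active = fluorescence ratio B-score at or below minus 3 SD of library scores, with starting-brightness B-score within 2 SD, cut at about -4.2 in these data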;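 note: channel flux triggered by added potassium and thallium sulfate stimulus; B-score of peak minus minimum fluorescence over baseline after thallium stimulus; more negative B-score means stronger Kir2.1 block with less thallium influx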
* marks the source's active call; other numbers are inactive results; i = inactive; · = no result given.

SMILES	hERG protect	KCNQ1 pot	KCNK9 inh	KCNQ1 block	KCNK3 inh	Kir21 block
O=c1oc2ccccc2c(Cl)c1CN1CCCCC1	1.4	15*	i	i	i	-0.12
COc1cc(CNC(C)c2ccccc2)cc(Cl)c1OCC(=O)Nc1ccccc1 (stereo not drawn)	-18.9	i	i	i	i	-9.48*
C=CCOC(=O)C1=C(C)N=C2SCCC(=O)N2C1c1ccc(OC(=O)c2ccco2)cc1 (stereo not drawn)	-4.6	i	i	i	i	-5.04*
Fc1ccc(-c2csc(=S)[nH]2)cc1	48.3*	35*	i	i	i	0.82
CCN(CC(=O)Nc1c(F)cccc1F)C(=O)CCCOc1ccccc1	·	·	·	·	i	·
CC[n+]1ccccc1/C=C/c1ccc(N(C)C)cc1	-32.7	i	i	8*	i	-0.1
Cc1ccc(SC(C)C(=O)Nc2ccccc2-c2ccccc2)cc1 (stereo not drawn)	-8.9	i	i	i	i	-6.91*
Cn1c(-c2ccc(F)cc2)cnc1NCc1ccc(C#N)cc1	-12.9	i	i	i	i	-0.71
Cc1cc(C)n(-c2nnc(C)n2/N=C/c2ccccc2OCc2ccccc2Cl)n1	-20.2	i	-7.06*	i	i	-0.59
CC(Sc1ccc(Cl)cc1)C(=O)Nc1ccccc1-c1ccccc1 (stereo not drawn)	-11.1	i	i	i	i	-2.26
CCCCN1C=CC(=C2C(=O)c3ccccc3C2=O)C=C1	-7.3	i	i	i	i	-0.69
C/C(=N\NC(=O)c1nnn(-c2nonc2N)c1C(C)C)c1ccc2ccccc2c1	-4.7	i	i	i	i	0.69
CCC(C(=O)Nc1ccccc1-c1ccccc1)c1ccccc1 (stereo not drawn)	-10.4	i	i	i	i	-4.9*
Cc1cccc(C2C3=C(Nc4[nH]n(-c5ccccc5)c(=O)c42)c2ccccc2C3=O)c1 (stereo not drawn)	-23.0	i	-7.48*	i	i	0.13
COc1cccc(CC(=O)Nc2nc3ccccc3[nH]2)c1	4.9*	i	i	i	i	0.47
Cn1c(SCc2cccc(C#N)c2)nc2ccccc2c1=O	-1.8	i	-7.04*	i	i	-0.88
Cn1c(SCc2ccc(F)cc2Cl)nc2ccccc2c1=O	·	·	·	·	-8.86*	·
COc1cc(NC(=O)Cn2cnc(S(=O)(=O)N3CCC(C)CC3)c2)cc(OC)c1OC	-6.8	i	i	i	-9.02*	2.66
C#CCOCCOCCOCCNc1nc(N2CCN(C(=O)Cn3cc(CC(C)O)nn3)CC2)nc(N2CCN(C(=O)[C@H](C)n3cc(CCC(=O)O)nn3)CC2)n1 (stereo partly drawn)	·	·	·	·	i	·
CCCCC#Cc1cncc(C(=O)N/N=C/c2cccc(OC)c2)c1	-16.1	i	i	i	i	-0.97
COCC(=O)NNC(=S)Nc1cccc(C)c1C	0.0	i	i	i	i	0.05
O=C(COc1ccc2ccccc2c1)NNC(=O)C(=O)Nc1ccccc1	45.0*	35*	i	i	i	0.24
O=C(Nc1nc(-c2ccncc2)cs1)c1ccco1	-7.5	i	i	i	i	-0.42
COc1cccc(CC2(CO)CCCN(Cc3cc4ccccc4[nH]3)C2)c1 (stereo not drawn)	-13.1	i	i	i	i	-4.24*
COc1ccc(OCC(=O)Nc2cc(NC(=O)COc3ccc(OC)cc3)cc(C(=O)O)c2)cc1	-3.7	i	i	i	i	1.09
SMILES	hERG protect	KCNQ1 pot	KCNK9 inh	KCNQ1 block	KCNK3 inh	Kir21 block
C=C(C(=O)c1ccccc1)C(C)C(=C)C(=O)c1ccccc1	-4.6	i	i	i	i	-4.38*
C/C=C/C1=CC(=O)C[C@H](c2ccc3c(c2)OCO3)C1	·	·	·	·	i	·
CCN(CC)S(=O)(=O)c1ccc(N2CCc3cc(OC)c(OC)cc3C2)nc1	-5.7	i	i	i	i	0.21
Cc1cccc(NC(=O)C2CCCN(S(=O)(=O)c3ccc4[nH]c(=O)ccc4c3)C2)c1 (stereo not drawn)	-6.3	i	i	i	i	0.65
O=c1[nH]c2ccccc2c2nc(-c3cccc(S(=O)(=O)N4CCCC4)c3)nn12	-12.6	i	i	i	i	0.29
CCOC(=O)c1c(C)n(-c2ccccc2)c2ccc(O)c(CN(C)C)c12	-16.7	i	i	i	i	-4.74*
COc1cc(/C=C2\SC(=S)N(Nc3ccccc3)C2=O)ccc1O	-4.2	i	i	i	i	-0.83
O=C(c1cc(-c2ccccc2Cl)nc2ccccc12)N1CCN(c2ccccc2O)CC1	-25.6	i	i	6*	i	-0.35
CC(NCCC(c1ccccc1)c1ccccc1)c1ccccc1 (stereo not drawn)	-16.4	i	i	i	i	-6.37*
Cc1nc(-n2ncc(C#N)c2N)c2c3c(sc2n1)CCC3	-6.7	i	i	i	i	-0.01
COc1ccc(NC(=O)CSc2nc3nc(-c4cccs4)cc(C(F)(F)F)c3c(=O)[nH]2)c(OC)c1	-5.1	i	i	9*	i	0.12
CCOC(=O)C1=C(C)N=C2SC(C)C(=O)N2C1c1ccc(OC(C)=O)c(OCC)c1 (stereo not drawn)	-8.8	i	i	i	·	-1.46
CC(Oc1ccccc1F)C(=O)NNC(=O)Cc1ccc(S(=O)(=O)N2CCOCC2)s1 (stereo not drawn)	·	·	·	·	i	·
O=C(NC(=S)Nc1nc(-c2ccccc2)cs1)c1ccco1	24.7*	30*	i	i	i	-0.15
O=C(COC(=O)Cc1c(F)cccc1Cl)NC(=O)Nc1ccccc1F	·	·	·	·	i	·
Cc1nn(-c2ccc(Cl)cc2)c(=O)c2ccccc12	-17.5	i	i	i	i	-0.66
CCn1cc(C(=O)NC2CCCc3c2cnn3-c2cccc(C)c2C)cn1 (stereo not drawn)	-16.5	i	i	8*	i	-0.25
O=C(Nc1ccccc1)OCCCCCOC(=O)Nc1ccccc1	7.7*	i	i	i	i	0.91
O=C(NCc1cccnc1)c1nc(-c2ccccc2)n(-c2ccccc2)n1	-13.1	i	i	i	i	-0.92
CC(NC1CCCC1)c1ccccc1 (stereo not drawn)	-11.0	i	i	i	i	-0.27
O=C(COC(=O)C1(c2cccc(F)c2)CCCC1)NCc1ccc2c(c1)OCO2	-9.3	i	i	i	i	-4.21*
